Data on 27 molecules can be found in ChEMBL document CHEMBL1140247, “The identification, synthesis, protein crystal structure and in vitro biochemical evaluation of a new 3,4-diarylpyrazole class of Hsp90 inhibitors” (Bioorg Med Chem Lett, 2005).

The GI50 is the concentration at which growth is held to half of that of the control. Broadly, the pIC50 is the IC50 on a negative log10 scale, so that one unit is a factor of ten. Low readings indicate a high IC50, high ones a low IC50. In general, inhibition refers to the drop in the measured response relative to a control, in per cent. A low value points to a weak effect.

pIC50: −log10 of the molar value. Where “and” joins values, the source holds several entries; their conditions need not be identical. Equal values may be shown once.

Format in all cases: functional
The test system of assay [1] is HCT-116. Put plainly: Inhibition of HCT116 human colon cancer cell proliferation. Summed up:
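HCT116 colon cancer cells; growth inhibition measured by sulforhodamine B (SRB) assay; GI50 derived.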

Assay [2] deals with ATP-dependent molecular chaperone HSP82 (Saccharomyces cerevisiae S288c, UniProt P02829). The assay is described as follows: Inhibition of yeast Hsp90 ATPase activity. In a few lines:
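Yeast Hsp90 ATPase activity assay. Original conditions were 1 mM ATP substrate, incubated 3 h at 37 °C. Later optimised conditions used lower ATP and enzyme concentrations, with overnight incubation at 37 °C. IC50 values derived.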

Assay [3] deals with ATP-dependent molecular chaperone HSP82 (Saccharomyces cerevisiae S288c) (UniProt P02829). The assay is described as follows: Inhibition of yeast Hsp90 ATPase activity at 40 uM.
ATP-dependent molecular chaperone HSP82 (Saccharomyces cerevisiae S288c), sequence (P02829 whole entry, looked up): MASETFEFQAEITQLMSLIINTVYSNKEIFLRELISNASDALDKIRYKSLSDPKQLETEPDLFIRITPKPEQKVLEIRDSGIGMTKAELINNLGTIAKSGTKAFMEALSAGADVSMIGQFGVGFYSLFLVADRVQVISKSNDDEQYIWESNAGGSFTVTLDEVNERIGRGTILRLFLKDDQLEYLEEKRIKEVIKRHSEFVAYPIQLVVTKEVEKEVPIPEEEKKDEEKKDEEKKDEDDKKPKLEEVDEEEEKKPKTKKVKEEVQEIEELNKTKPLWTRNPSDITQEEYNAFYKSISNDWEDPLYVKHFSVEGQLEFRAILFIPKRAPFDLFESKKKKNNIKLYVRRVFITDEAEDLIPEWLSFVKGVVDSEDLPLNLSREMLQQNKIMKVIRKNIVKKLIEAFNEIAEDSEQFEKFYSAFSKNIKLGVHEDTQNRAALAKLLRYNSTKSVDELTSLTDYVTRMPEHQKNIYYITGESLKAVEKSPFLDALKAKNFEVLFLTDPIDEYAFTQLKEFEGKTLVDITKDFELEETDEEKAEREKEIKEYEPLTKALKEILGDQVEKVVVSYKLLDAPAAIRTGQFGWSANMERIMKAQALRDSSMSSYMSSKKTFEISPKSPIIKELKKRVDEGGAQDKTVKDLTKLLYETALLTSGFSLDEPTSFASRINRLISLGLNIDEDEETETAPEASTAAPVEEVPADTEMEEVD

ATP-dependent molecular chaperone HSP82, sequence (P02829 whole entry): as the sequence (P02829 whole entry, looked up) above

Turning to `N#CCCCOc1cccc(-c2cn[nH]c2-c2cc(Cl)c(O)cc2O)c1`, it took 30 µM to inhibit growth in assay [1] by half (GI50). In assay [2], this molecule showed a pIC50 of 5.62.

Turning to `Oc1cc(O)c(-c2n[nH]cc2-c2ccc(-c3ccc(F)cc3)cc2)cc1Cl`, the GI50 in assay [1] came to 11 µM. In assay [2], the negative-log IC50 (pIC50) was 5.81.

As for `CCc1cc(-c2n[nH]c(C)c2-c2ccc3c(c2)OCCO3)c(O)cc1O`, the pIC50 in assay [2] was 5.05 and 5.15. In assay [1], `COC1=C2CC(C)C[C@H](OC)C(O)C(C)/C=C(\C)[C@H](OC(N)=O)[C@@H](OC)/C=C\C=C(/C)C(=O)NC(=CC1=O)C2=O` (single isomer, unassigned) [GELDANAMYCIN] yielded a GI50 of 0.067 µM. The molecule further came in with an inhibition in assay [3] of 90%. Taken in the same sequence, the figures for `C=CCNC1=C2CC(C)C[C@H](OC)C(O)C(C)/C=C(\C)[C@H](OC(N)=O)[C@@H](OC)/C=C\C=C(/C)C(=O)NC(=CC1=O)C2=O` (single isomer, unassigned) [TANESPIMYCIN] were 0.021 µM and 80%. The molecule `CCC(C)c1cc(-c2n[nH]cc2-c2ccc3c(c2)OCO3)c(O)cc1O` (stereo not given) had a pIC50 in assay [2] of 4.65. In the case of `Oc1cc(O)c(-c2n[nH]cc2-c2ccc3c(c2)OCCO3)cc1Cl`, growth in assay [1] was halved (GI50) at 23 µM. This molecule had a pIC50 in assay [2] of 5.80.

With `COc1ccc(-c2c[nH]nc2-c2cc(Cl)c(O)cc2O)cc1OC`, in assay [1], the GI50 worked out at 13 µM. The pIC50 in assay [2] is 5.62. `CC(C)c1cc(-c2[nH]ncc2-c2nc3ccccc3s2)c(O)cc1O` displayed an inhibition in assay [3] of 15%. On the same count and under the same terms, then `COc1cc(O)c(-c2[nH]ncc2-c2ccc3c(c2)OCO3)cc1C(C)C`, with 20%; and `COc1ccc(-c2[nH]nc(C)c2-c2ccc3c(c2)OCCCO3)c(O)c1`, with 25%. The same measure, in the same setting: the result for `Cc1n[nH]c(-c2ccc(O)cc2O)c1-c1ccc2c(c1)OCCO2` reads 26%. Consider `Cc1n[nH]c(-c2cc(Cl)c(O)cc2O)c1-c1ccccc1`, for which, in assay [1], it took 6.4 µM to inhibit growth by half (GI50). Also, the pIC50 in assay [2] was 5.78. `Cc1n[nH]c(-c2ccc(O)cc2O)c1Oc1ccc(F)cc1` registered an inhibition in assay [3] of 0%.

In the case of `Cc1[nH]nc(-c2cc(Cl)ccc2O)c1-c1ccc2c(c1)OCCO2`, the pIC50 in assay [2] is 4.59.

In the case of `N#CCCCOc1ccccc1-c1cn[nH]c1-c1cc(Cl)c(O)cc1O`, in assay [1], the GI50 was determined as 31 µM. In addition, the pIC50 in assay [2] is 4.89. For the molecule `COc1ccc(-c2c[nH]nc2-c2cc(C(C)C)c(OC)cc2O)cc1`, the inhibition in assay [3] stood at 13%.

`CCCc1cc(-c2[nH]nc(C)c2-c2ccc3c(c2)OCCO3)c(O)cc1O` gave a pIC50 in assay [2] of 4.34. In assay [3], this molecule had an inhibition of 25%. In turn, `CCC(C)c1cc(-c2[nH]ncc2-c2ccc3c(c2)OCCO3)c(O)cc1OC` (stereo not given) yielded an inhibition in assay [3] of 0%.

In assay [2], `Cc1n[nH]c(-c2ccc(O)c(Cl)c2)c1-c1ccc2c(c1)OCCO2` showed a pIC50 of less than 4.00. `CCC(C)c1cc(-c2[nH]ncc2-c2ccc3c(c2)OCO3)c(O)cc1O` (stereo not given) gave an inhibition in assay [3] of 64%.

`Cc1n[nH]c(-c2cc(Cl)c(O)cc2O)c1-c1ccc(OCCCC#N)cc1` displayed a GI50 in assay [1] of 3.6 µM. The pIC50 in assay [2] was more than 6.00. As to `CCC(C)c1cc(-c2[nH]ncc2-c2ccccc2)c(O)cc1OC` (stereo not given), the inhibition in assay [3] was determined as 10%. `COc1ccc(-c2cn(C)nc2-c2cc(Cl)c(O)cc2O)cc1OC` showed a pIC50 in assay [2] of less than 4.00. On to `N#CCCCOc1ccc(-c2cn[nH]c2-c2cc(Cl)c(O)cc2O)cc1`, for which the GI50 in assay [1] was determined as 6.8 µM. In assay [2], this molecule showed a pIC50 of more than 6.00. Taken in the same sequence, the figures for `Cc1[nH]nc(-c2cc(Cl)c(O)cc2O)c1-c1ccc2c(c1)OCCO2` were 4 µM and more than 6.00. In the case of `CCc1cc(-c2[nH]nc(C)c2-c2ccc3c(c2)OCCO3)c(O)cc1O`, the GI50 in assay [1] worked out at 4.1 µM. Moreover, in assay [3], the inhibition came to 79%.
